The results in this text go back to ChEMBL document CHEMBL1142707, “Bisaryloxime ethers as potent inhibitors of transthyretin amyloid fibril formation” (J Med Chem, 2005).

Experiment [1] addresses Transthyretin (Homo sapiens) (UniProt P02766). In words: Percentage of WT-TTR (3.6 uM) amyloid fibril formation at pH 4.4 upon incubation with the compound (7.2 uM). The gist of the method:
(§1)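 WT-TTR (7.2 µM, 0.4 mg/mL) in 10 mM phosphate pH 7.2, 100 mM KCl, 1 mM EDTA was preincubated 30 min at 37 °C with inhibitor added from a 1.44 mM DMSO stock. An equal volume of 200 mM acetate pH 4.2 brought the sample to pH 4.4 (3.6 µM TTR, 7.2 µM compound final). Left 72 h at 37 °C, vortexed, turbidity read at 350 and 400 or 500 nm. Run in duplicate or triplicate.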

Experiment [2] has the same target. In words: Percentage compound remaining at the conclusion of the acid-mediated fibril formation assay (72 h) in absence of TTR, assay conditions, compound (7.2 uM), pH 4.4, 37C. In outline: (§2)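 Compound at 7.2 µM was incubated in the dark with or without 3.6 µM WT-TTR under acid fibril conditions (pH 4.4, 37 °C, 72 h). Analytical RP-HPLC peak area of the compound at the end was compared with the area at the start. Measurement error stated as 4%.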

For experiment [3] the target is unchanged. In words: Percentage compound remaining at the conclusion of the acid-mediated fibril formation assay (72 h), assay conditions compound (7.2 uM), WT-TTR (3.6 uM, pH 4.4, 37C). The gist of the method:
as §2

For experiment [4] the target is unchanged. In words: Binding stoichiometry to TTR in human blood plasma determined by antibody capture/HPLC method. Type of experiment: cell-free. The gist of the method:
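Human blood plasma spiked to 10.8 µM test compound from a 2.16 mM DMSO stock and incubated 24 h at 37 °C. Plasma was precleared with plain Sepharose for 1 h at 4 °C, then split into three aliquots for anti-TTR antibody-resin capture (20 min, 4 °C) in 10 mM Tris pH 8.0, 140 mM NaCl. Resin washed, eluted with 100 mM triethylamine pH 11.5, eluate analysed by HPLC for compound:TTR stoichiometry.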

Experiment [5] shares this target. Kind of experiment: Percentage compound remaining at the conclusion of the acid-mediated fibril formation assay (72 h), assay conditions compound (7.2 uM), WT-TTR (3.6 uM, pH 7.2, 37C). In outline: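 Compound at 7.2 µM was incubated in the dark with 3.6 µM WT-TTR at 37 °C for 72 h, with the buffer held at pH 7.2. Analytical RP-HPLC peak area of the compound at the end was compared with the area at the start.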

The target is the same in experiment [6]. Kind of experiment: Percentage of WT-TTR (3.6 uM) amyloid fibril formation at pH 4.4 upon incubation with the compound (7.2 uM); compound is unstable. The gist of the method:
as §1

Take `O=C(O)c1ccc(O/N=C/c2ccccc2C(F)(F)F)cc1`: the Formation in experiment [1] is 0%. In addition, the Activity in experiment [2] came out at 79%; in experiment [3] it was 84%. Also, the Binding stoichiometry in experiment [4] was found to be 1.31.

With `Oc1c(Br)cc(/C=N/Oc2ccccc2C(F)(F)F)cc1Br`, the Formation in experiment [1] turned out to be 1%. Moreover, the Activity was determined as 78% in experiment [2] and 98% in experiment [3]. In experiment [4], the Binding stoichiometry stood at 1.86.

Consider `Oc1c(Br)cc(/C=N/Oc2cc(Cl)cc(Cl)c2)cc1Br`, for which the Formation in experiment [1] turned out to be 3%. Moreover, the Binding stoichiometry in experiment [4] turned out to be 0.69.

The compound `O=C(O)c1ccc(/C=N/Oc2ccccc2C(F)(F)F)cc1` returned a Formation in experiment [1] of 3%. For the same compound, the Activity came out at 83% in experiment [3] and 76% in experiment [5]. The Binding stoichiometry in experiment [4] amounted to 1.38.

With `O=C(O)c1cccc(O/N=C/c2cc(Br)c(O)c(Br)c2)c1`, in experiment [1], the Formation was determined as 0%. In experiment [4], this compound had a Binding stoichiometry of less than 0.5.

Regarding `Oc1c(Br)cc(/C=N/Oc2ccccc2)cc1Br`, in experiment [1], the Formation amounted to 0%. In addition, the Activity came out at 8% in experiment [2] and 76% in experiment [3]. The same compound came in with a Binding stoichiometry in experiment [4] of 1.02.

As to `O=C(O)c1ccc(O/N=C/c2cc(I)c(O)c(I)c2)cc1`, in experiment [1], the Formation came out at 1%. The figures for the Activity in experiment [2] and in experiment [3] were 91% and 83%, respectively. This compound also had a Binding stoichiometry in experiment [4] of less than 0.5.

On to `O=C(O)c1ccc(O/N=C/c2cc(Br)c(O)c(Br)c2)cc1`, for which, in experiment [1], the Formation was 0%. Also, the Activity in experiment [2] is 88%; in experiment [3] it was 81%. In addition, in experiment [4], the Binding stoichiometry was less than 0.5.

On to `O=C(O)c1cccc(O/N=C/c2cc(I)c(O)c(I)c2)c1`, for which the Formation in experiment [1] is 0%. Moreover, the Activity is 81% in experiment [2] and 77% in experiment [3]. Further, the Binding stoichiometry in experiment [4] was less than 0.5.

In turn, `Oc1c(Br)cc(/C=N/Oc2cc(F)cc(F)c2)cc1Br` displayed a Formation in experiment [1] of 3%. The same compound gave a Binding stoichiometry in experiment [4] of 1.42.

With `O=C(O)c1ccccc1/C=N/Oc1ccccc1C(=O)O`, in experiment [6], the Formation result is recorded as “Unstable”.

`O=C(O)c1cccc(/C=N/Oc2ccccc2C(F)(F)F)c1`: the Formation in experiment [1] was determined as 6%. In experiment [4], the Binding stoichiometry was 1.07.

On to `O=C(O)c1cccc(O/N=C/c2ccccc2C(F)(F)F)c1`, for which, in experiment [1], the Formation worked out at 1%. The Activity in experiment [2] amounted to 20%; in experiment [3] it was 88%. In addition, the Binding stoichiometry in experiment [4] was determined as 1.

Compound `Oc1c(I)cc(/C=N/Oc2ccccc2)cc1I` came in with a Formation in experiment [1] of 0%. The Activity in experiment [2] was 24%; in experiment [3], 79%. Further, the Binding stoichiometry in experiment [4] is 0.89.

As for `O=C(O)c1ccc(/C=N/Oc2cc(Cl)cc(Cl)c2)cc1`, in experiment [1], the Formation stood at 9%. This compound came in with a Binding stoichiometry in experiment [4] of 0.78.

In experiment [1], `O=C(O)c1ccc(O/N=C/c2c(Cl)cccc2Cl)cc1` gave a Formation of 0%. Moreover, the figures for the Activity in experiment [2] and in experiment [3] were 85% and 81%, respectively. Besides, the Binding stoichiometry in experiment [4] came out at 0.81.

In experiment [1], `Oc1c(I)cc(/C=N/Oc2cccc(C(F)(F)F)c2)cc1I` yielded a Formation of 4%. In addition, the Binding stoichiometry in experiment [4] is 1.02.

In the case of `Oc1c(I)cc(/C=N/Oc2cc(Cl)cc(Cl)c2)cc1I`, the Formation in experiment [1] was 4%. For the same compound, in experiment [4], the Binding stoichiometry came out at 0.55.

For `Oc1c(I)cc(/C=N/Oc2ccccc2C(F)(F)F)cc1I`, the Formation in experiment [1] is 1%. Besides, the results for the Activity in experiment [2] and in experiment [3] were 89% and 100%, respectively. The Binding stoichiometry in experiment [4] worked out at 1.71.

With `O=C(O)c1cccc(/C=N/Oc2cc(F)cc(F)c2)c1`, in experiment [1], the Formation came to 6%. The compound also displayed a Binding stoichiometry in experiment [4] of less than 0.5.

`O=C(O)c1ccccc1O/N=C/c1cc(Cl)cc(Cl)c1` displayed a Formation in experiment [1] of 1%. In addition, the Activity was 4% in experiment [2] and 74% in experiment [3]. In addition, in experiment [4], the Binding stoichiometry was less than 0.5.

`O=C(O)c1ccc(/C=N/Oc2cc(F)cc(F)c2)cc1`: in experiment [1], the Formation amounted to 9%. Also, in experiment [4], the Binding stoichiometry is less than 0.5.
